Source: BindingDB's records for doi:10.1021/jm030565g (Glaxosmithkline, 2004)

Columns and labels:
[1] = Effective concentration for lipogenesis induced by retinoid X receptor alpha in C3H10T1/2 clone 8 fibroblast cells
[2] = Effective concentration for retinoic acid receptor alpha induced lipogenesis in C3H10T1/2 clone 8 fibroblast cells
[3] = Inhibitory concentration for lipogenesis induced by retinoic acid receptor alpha in C3H10T1/2 clone 8 fibroblast cells
[4] = Effective concentration for lipogenesis induced by retinoid X receptor alpha in C3H10T1/2 clone 8 fibroblast cells; Partial agonist
[5] = molecular target: T1, Retinoic acid receptor RXR-alpha (Homo sapiens, UniProt P19793); assay: Effective concentration for lipogenesis induced by retinoid X receptor alpha in C3H10T1/2 clone 8 fibroblast cells
T1 sequence (P19793 whole entry): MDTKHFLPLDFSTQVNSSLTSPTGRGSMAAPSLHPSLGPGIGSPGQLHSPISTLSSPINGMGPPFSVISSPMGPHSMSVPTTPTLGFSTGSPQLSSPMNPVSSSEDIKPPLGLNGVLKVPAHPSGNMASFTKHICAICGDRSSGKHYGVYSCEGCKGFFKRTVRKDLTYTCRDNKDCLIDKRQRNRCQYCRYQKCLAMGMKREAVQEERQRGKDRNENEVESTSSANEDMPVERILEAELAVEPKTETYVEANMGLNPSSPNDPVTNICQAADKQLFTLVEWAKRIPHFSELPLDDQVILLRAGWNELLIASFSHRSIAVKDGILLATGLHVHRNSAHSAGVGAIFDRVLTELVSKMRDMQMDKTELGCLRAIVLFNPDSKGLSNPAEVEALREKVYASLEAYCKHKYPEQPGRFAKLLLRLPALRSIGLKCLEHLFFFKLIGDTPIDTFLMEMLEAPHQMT
How it was run: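 Lipogenesis measured in C3H10T1/2 clone 8 fibroblasts as triglyceride accumulation, used as a surrogate marker of RXR activity.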

Row | SMILES | EC50 [1] [nM] | EC50 [2] [nM] | further results
1 | Cc1cc2c(cc1C1CCCc3oc(/C=C/C(=O)O)cc31)C(C)(C)CCC2(C)C (stereo unspecified) [(E)-3-[4-(3,5,5,8,8-Pentamethyl-5,6,7,8-tetrahydro-naphthalen-2-yl)-4,5,6,7-tetrahydro-benzofuran-2-yl]-acrylic acid] | 3000 | – | –
2 | CCCOc1cc2c(cc1C1CCCc3oc(/C=C/C(=O)O)cc31)C(C)(C)CCC2(C)C (stereo unspecified) [(E)-3-[4-(5,5,8,8-Tetramethyl-3-propoxy-5,6,7,8-tetrahydro-naphthalen-2-yl)-4,5,6,7-tetrahydro-benzofuran-2-yl]-acrylic acid] | – | – | IC50 [3]: > 1000 nM; EC50 [4]: 40 nM
3 | CC1(C)CCC(C)(C)c2cc(Cc3coc(/C=C/C(=O)O)c3)ccc21 [(E)-3-[4-(5,5,8,8-Tetramethyl-5,6,7,8-tetrahydro-naphthalen-2-ylmethyl)-furan-2-yl]-acrylic acid] | – | 57 | –
4 | Cc1oc(/C=C/C(=O)O)cc1Cc1ccc2c(c1)C(C)(C)CCC2(C)C [(E)-3-[5-Methyl-4-(5,5,8,8-tetramethyl-5,6,7,8-tetrahydro-naphthalen-2-ylmethyl)-furan-2-yl]-acrylic acid] | 1000 | > 1000 | –
5 | COc1cc2c(cc1C1CCCc3oc(/C=C/C(=O)O)cc31)C(C)(C)CCC2(C)C (stereo unspecified) [(E)-3-[4-(3-Methoxy-5,5,8,8-tetramethyl-5,6,7,8-tetrahydro-naphthalen-2-yl)-4,5,6,7-tetrahydro-benzofuran-2-yl]-acrylic acid] | – | – | EC50 [4]: 123 nM

Continued by falling EC50 [1], values first:

Row | EC50 [1] [nM] | EC50 [2] [nM] | SMILES | further results
6 | 749 | > 10000 | CC1(C)CCC(C)(C)c2cc(C3CCCc4oc(/C=C/C(=O)O)nc43)ccc21 (stereo unspecified) [(E)-3-[4-(5,5,8,8-Tetramethyl-5,6,7,8-tetrahydro-naphthalen-2-yl)-4,5,6,7-tetrahydro-benzooxazol-2-yl]-acrylic acid] | –
7 | 660 | – | CC1(C)CCC(C)(C)c2cc(C3CCCc4oc(/C=C/C(=O)O)cc43)ccc21 (stereo unspecified) [(E)-3-[4-(5,5,8,8-Tetramethyl-5,6,7,8-tetrahydro-naphthalen-2-yl)-4,5,6,7-tetrahydro-benzofuran-2-yl]-acrylic acid] | EC50 [5]: 4 nM
8 | 72 | – | CC1(C)CCC(C)(C)c2cc(C3CCCc4sc(/C=C/C(=O)O)cc43)ccc21 (stereo unspecified) [(E)-3-[4-(5,5,8,8-Tetramethyl-5,6,7,8-tetrahydro-naphthalen-2-yl)-4,5,6,7-tetrahydro-benzo[b]thiophen-2-yl]-acrylic acid] | –
9 | 22 | > 10000 | CN1Cc2oc(/C=C/C(=O)O)cc2C(c2ccc3c(c2)C(C)(C)CCC3(C)C)C1 (stereo unspecified) | –
10 | 10 | – | C/C(=C\C(=O)O)c1cc2c(o1)CCCC2c1ccc2c(c1)C(C)(C)CCC2(C)C (stereo unspecified) | –
11 | 5 | – | CC1(C)CCC(C)(C)c2cc(C3CCCc4oc(C=C5SC(O)=NC5=O)cc43)ccc21 (stereo unspecified) [5-[1-[4-(5,5,8,8-Tetramethyl-5,6,7,8-tetrahydro-naphthalen-2-yl)-4,5,6,7-tetrahydro-benzofuran-2-yl]-meth-(E)-ylidene]-thiazolidine-2,4-dione] | –
